From the M2OR odorant receptor database come the findings set out here.

Molecules are shown by their SMILES. Numbering of substitutions follows the chain as printed.

What all share (settings): stereoisomer not certain
One assay concerns the target T1, OR9A4 (Homo sapiens) (UniProt Q8NGU2).
T1 sequence (whole entry): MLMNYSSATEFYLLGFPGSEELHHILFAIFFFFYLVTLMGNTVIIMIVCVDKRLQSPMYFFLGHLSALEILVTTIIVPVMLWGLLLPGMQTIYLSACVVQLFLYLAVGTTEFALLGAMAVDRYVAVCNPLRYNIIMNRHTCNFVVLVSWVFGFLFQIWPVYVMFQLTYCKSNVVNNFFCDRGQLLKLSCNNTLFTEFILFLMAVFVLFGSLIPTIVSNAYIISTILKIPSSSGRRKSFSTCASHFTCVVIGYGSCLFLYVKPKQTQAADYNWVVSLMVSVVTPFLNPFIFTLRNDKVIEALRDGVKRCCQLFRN
In outline: (§1)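 Transient luciferase assays in mammalian cell lines were common, though methods varied by source. The values come from published papers and their supplementary material, with extra details from the original authors when needed. Responsive refers to a measured signal the original authors judged statistically different from baseline, and non-responsive (inactive) to the remainder.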

For another assay, the target named is T2, OR9G1 (Homo sapiens) (UniProt Q8NH87).
T2 sequence (whole entry): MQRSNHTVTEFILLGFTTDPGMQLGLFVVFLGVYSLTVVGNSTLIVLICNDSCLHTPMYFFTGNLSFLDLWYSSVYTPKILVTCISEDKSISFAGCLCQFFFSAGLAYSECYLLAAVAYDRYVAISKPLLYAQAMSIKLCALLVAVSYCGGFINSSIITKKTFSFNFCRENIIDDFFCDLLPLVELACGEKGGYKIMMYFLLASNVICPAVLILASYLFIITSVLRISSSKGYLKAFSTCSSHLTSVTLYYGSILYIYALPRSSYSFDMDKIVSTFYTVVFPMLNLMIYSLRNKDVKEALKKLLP
In outline:
as §1

The target in a further assay is T3, OR9G4 (Homo sapiens) (UniProt Q8NGQ1).
T3 sequence (whole entry): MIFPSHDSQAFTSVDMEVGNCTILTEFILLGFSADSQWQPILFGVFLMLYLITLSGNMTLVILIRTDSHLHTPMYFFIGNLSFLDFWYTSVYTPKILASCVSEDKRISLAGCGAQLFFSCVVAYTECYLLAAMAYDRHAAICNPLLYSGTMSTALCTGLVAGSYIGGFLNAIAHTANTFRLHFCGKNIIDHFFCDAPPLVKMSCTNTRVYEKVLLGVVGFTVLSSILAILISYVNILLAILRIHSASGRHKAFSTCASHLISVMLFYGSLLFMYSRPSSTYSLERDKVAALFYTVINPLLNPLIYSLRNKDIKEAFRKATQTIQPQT
In short, it runs like this:
as §1

The target of a further assay is T4, OR9G9 (Homo sapiens) (UniProt P0C7N8).
T4 sequence (whole entry): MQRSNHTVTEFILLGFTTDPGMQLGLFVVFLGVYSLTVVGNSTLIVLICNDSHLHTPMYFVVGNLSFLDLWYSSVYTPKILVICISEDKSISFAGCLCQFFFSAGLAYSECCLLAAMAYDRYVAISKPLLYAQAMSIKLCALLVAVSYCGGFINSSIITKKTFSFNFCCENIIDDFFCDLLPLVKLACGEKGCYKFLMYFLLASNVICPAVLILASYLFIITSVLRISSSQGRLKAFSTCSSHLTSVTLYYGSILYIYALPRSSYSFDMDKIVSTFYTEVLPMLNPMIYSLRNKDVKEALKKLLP
In outline:
as §1

The target in the next assay is T5, OR9I1 (Homo sapiens) (UniProt Q8NGQ6).
T5 sequence (whole entry): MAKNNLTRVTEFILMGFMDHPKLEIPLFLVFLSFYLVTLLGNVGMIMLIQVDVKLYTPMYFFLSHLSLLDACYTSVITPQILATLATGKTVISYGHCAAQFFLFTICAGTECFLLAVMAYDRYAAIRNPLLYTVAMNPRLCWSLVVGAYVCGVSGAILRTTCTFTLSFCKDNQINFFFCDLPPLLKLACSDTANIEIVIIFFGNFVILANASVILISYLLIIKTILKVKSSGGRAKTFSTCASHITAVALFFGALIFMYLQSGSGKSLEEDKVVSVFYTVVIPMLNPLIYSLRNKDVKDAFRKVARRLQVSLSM
In outline: as §1

For a further assay, the target named is T6, OR9K2 (Homo sapiens) (UniProt Q8NGE7).
T6 sequence (whole entry): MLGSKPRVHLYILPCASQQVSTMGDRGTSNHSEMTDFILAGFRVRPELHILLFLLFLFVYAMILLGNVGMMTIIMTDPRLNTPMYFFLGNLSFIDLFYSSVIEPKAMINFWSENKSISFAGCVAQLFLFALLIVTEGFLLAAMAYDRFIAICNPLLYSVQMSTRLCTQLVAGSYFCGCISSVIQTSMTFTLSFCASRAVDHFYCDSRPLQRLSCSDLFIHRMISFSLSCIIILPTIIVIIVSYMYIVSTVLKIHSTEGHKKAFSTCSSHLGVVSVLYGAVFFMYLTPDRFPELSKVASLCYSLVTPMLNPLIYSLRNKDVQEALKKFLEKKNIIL
In outline:
as §1

The target of the next assay is T7, OR9Q1 (Homo sapiens) (UniProt Q8NGQ5).
T7 sequence (whole entry): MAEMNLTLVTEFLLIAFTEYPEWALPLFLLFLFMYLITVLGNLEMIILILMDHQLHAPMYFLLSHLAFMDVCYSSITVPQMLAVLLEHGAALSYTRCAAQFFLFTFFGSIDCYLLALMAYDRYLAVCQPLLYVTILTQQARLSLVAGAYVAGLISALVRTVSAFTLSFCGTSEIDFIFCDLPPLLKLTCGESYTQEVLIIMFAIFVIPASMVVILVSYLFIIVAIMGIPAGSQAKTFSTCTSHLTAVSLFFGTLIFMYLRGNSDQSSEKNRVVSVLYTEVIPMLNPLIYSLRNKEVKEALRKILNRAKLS
In outline:
as §1

The target in the next assay is T8, OR9Q2 (Homo sapiens) (UniProt Q8NGE9).
T8 sequence (whole entry): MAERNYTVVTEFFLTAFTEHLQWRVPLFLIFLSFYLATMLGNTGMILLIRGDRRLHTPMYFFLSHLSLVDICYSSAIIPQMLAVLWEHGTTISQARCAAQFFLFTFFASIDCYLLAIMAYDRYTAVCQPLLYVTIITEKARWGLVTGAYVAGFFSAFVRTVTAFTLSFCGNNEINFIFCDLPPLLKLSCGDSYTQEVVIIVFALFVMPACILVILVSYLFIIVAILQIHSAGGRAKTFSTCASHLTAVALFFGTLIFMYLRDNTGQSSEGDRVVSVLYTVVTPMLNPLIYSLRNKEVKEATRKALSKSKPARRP
In outline:
as §1

A further assay has as its target T9, Or5an6 (Mus musculus) (UniProt Q8VFV4).
T9 sequence (whole entry): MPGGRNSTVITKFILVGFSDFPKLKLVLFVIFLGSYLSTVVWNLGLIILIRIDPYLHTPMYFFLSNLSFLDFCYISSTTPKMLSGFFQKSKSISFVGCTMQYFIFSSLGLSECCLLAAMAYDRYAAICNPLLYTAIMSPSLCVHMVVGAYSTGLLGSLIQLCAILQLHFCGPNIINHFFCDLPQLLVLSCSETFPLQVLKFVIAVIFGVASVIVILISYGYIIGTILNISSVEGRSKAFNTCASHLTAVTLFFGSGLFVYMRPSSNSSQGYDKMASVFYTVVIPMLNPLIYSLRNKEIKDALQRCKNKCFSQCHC
In outline: as §1

The next assay concerns the target T10, Or10j5 (Mus musculus) (UniProt Q62007).
T10 sequence (whole entry): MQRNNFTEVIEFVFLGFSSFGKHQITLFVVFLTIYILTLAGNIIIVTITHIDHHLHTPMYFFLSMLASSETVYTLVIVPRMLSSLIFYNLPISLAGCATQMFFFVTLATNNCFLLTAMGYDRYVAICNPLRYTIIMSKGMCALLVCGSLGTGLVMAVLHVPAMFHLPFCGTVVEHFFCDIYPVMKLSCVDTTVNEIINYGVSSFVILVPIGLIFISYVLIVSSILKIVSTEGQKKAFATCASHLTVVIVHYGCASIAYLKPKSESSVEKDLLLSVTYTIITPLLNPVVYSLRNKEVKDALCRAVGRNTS
In short, it runs like this: as §1

The test system of a further assay is T11, OR9G4 H6Y N206D V222A.
T11 sequence (whole entry): T3 sequence (whole entry) with H6Y, N206D, V222A
In outline: as §1

A further assay relates to T12, OR9G4 N206D V222A.
T12 sequence (whole entry): T3 sequence (whole entry) with N206D, V222A
In short, it runs like this:
as §1

Another assay deals with T13, OR9G9.
T13 sequence (whole entry): T4 sequence (whole entry) with C193G
In outline:
as §1

Another assay deals with T14, OR9K2 R207H.
T14 sequence (whole entry): T6 sequence (whole entry) with R207H
In short, it runs like this:
as §1

The test system of a further assay is T15, OR9Q1 A83T.
T15 sequence (whole entry): T7 sequence (whole entry) with A83T
In short, it runs like this: as §1

For the next assay, the system named is T16, OR9Q2 C179R.
T16 sequence (whole entry): T8 sequence (whole entry) with C179R
In outline: as §1

In another assay the target is T17, Or5k16 (Mus musculus) (UniProt Q7TS48).
T17 sequence (whole entry): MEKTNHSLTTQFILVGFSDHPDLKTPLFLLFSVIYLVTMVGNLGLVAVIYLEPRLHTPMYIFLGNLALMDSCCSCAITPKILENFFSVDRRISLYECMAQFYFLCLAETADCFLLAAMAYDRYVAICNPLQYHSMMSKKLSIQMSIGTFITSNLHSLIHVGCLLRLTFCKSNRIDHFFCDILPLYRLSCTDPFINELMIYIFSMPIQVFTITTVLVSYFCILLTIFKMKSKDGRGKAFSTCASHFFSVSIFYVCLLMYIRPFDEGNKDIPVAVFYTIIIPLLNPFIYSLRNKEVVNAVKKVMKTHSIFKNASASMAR
In short, it runs like this:
as §1
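Also: active if original authors judged signal statistically different from baseline.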

For `CC(CO)CS` (stereo not drawn), the “odorant receptor agonist call” value with OR9A4 (Homo sapiens), with OR9G1 (Homo sapiens), with OR9G4 (Homo sapiens), in the assay with OR9G9 (Homo sapiens), with OR9I1 (Homo sapiens) and with OR9K2 (Homo sapiens) was “inactive” throughout. Also, the “odorant receptor agonist call” value with OR9Q1 (Homo sapiens) and with OR9Q2 (Homo sapiens) was “inactive” throughout.
Regarding `CC1CCCCCCCCCCCCC(=O)C1` (stereo not drawn), the “odorant receptor agonist call” value in the assay with OR9A4 (Homo sapiens), in the assay with OR9G1 (Homo sapiens), with OR9G4 (Homo sapiens), in the assay with OR9G9 (Homo sapiens), with OR9I1 (Homo sapiens) and with OR9K2 (Homo sapiens) was “inactive” each time. Further, the “odorant receptor agonist call” value in the assay with OR9Q1 (Homo sapiens) and with OR9Q2 (Homo sapiens) was “inactive” each time. In the assay with Or5an6 (Mus musculus), the “odorant receptor agonist call” value is “active”.
For the compound `O=C(O)CCCCCCCCCC(=O)O`, in the assay with Or10j5 (Mus musculus), the “odorant receptor agonist call” value was “inactive”.
With `CCCCC(S)C(C)CO` (stereo not drawn), the “odorant receptor agonist call” value with OR9A4 (Homo sapiens), with OR9G1 (Homo sapiens), with OR9G4 (Homo sapiens), with OR9G9 (Homo sapiens), with OR9I1 (Homo sapiens) and with OR9K2 (Homo sapiens) was “inactive” in each case. Further, the “odorant receptor agonist call” value with OR9Q1 (Homo sapiens) and with OR9Q2 (Homo sapiens) was “inactive” in each case.
Regarding `CC1=C(O)C(=O)C(C)O1` (stereo not drawn), the “odorant receptor agonist call” value with OR9A4 (Homo sapiens), in the assay with OR9G1 (Homo sapiens), with OR9G4 (Homo sapiens), in the assay with OR9G4 H6Y N206D V222A, with OR9G4 N206D V222A and with OR9G9 was “inactive” in each case. Further, the “odorant receptor agonist call” value with OR9I1 (Homo sapiens), in the assay with OR9K2 (Homo sapiens), in the assay with OR9K2 R207H, with OR9Q1 (Homo sapiens), with OR9Q1 A83T and with OR9Q2 (Homo sapiens) was “inactive” each time. For the same compound, the “odorant receptor agonist call” value in the assay on OR9Q2 C179R was “inactive”.
`Cc1cnc(C)c(C)n1`: the “odorant receptor agonist call” value with OR9A4 (Homo sapiens), with OR9G1 (Homo sapiens), with OR9G4 (Homo sapiens), with OR9G4 H6Y N206D V222A, in the assay on OR9G4 N206D V222A and in the assay on OR9G9 was “inactive” throughout. In addition, the “odorant receptor agonist call” value with OR9I1 (Homo sapiens), with OR9K2 (Homo sapiens), in the assay on OR9K2 R207H, in the assay with OR9Q1 (Homo sapiens), in the assay on OR9Q1 A83T and with OR9Q2 (Homo sapiens) was “inactive” throughout. The “odorant receptor agonist call” value in the assay on OR9Q2 C179R and with Or5k16 (Mus musculus) was “inactive” throughout.
